# pEC50: −log10 of the molar value.
# Key:
# [1] = Cmax in rat liver at 50 mg/kg, po; format: ADME, organism-based; design: dose 50 mg/kg, route oral
# [2] = tested on: Hepatocyte; assay: Prodrug conversion in rat cryopreserved hepatocytes assessed as 2'-deoxy-2'-spirooxetane uridine triphosphate level per million cells at 10 uM after 2 hrs by LC-MS/MS analysis; format: ADME, cell-based
# Outline: (§1)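 Plated cryopreserved hepatocytes (study B) incubated with 10 µM unlabeled prodrug for 2, 8 or 24 h. Triphosphate measured in cell lysates and expressed as pmol/million hepatocytes. Quantification limit 2 ng/10^6 cells.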
# [3] = Tmax in mouse liver at 50 mg/kg, po; format: ADME, organism-based
# Outline: (§2)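 Single oral dose of 50 mg/kg formulated in 20% HP-β-cyclodextrin. Prodrug and its triphosphate were measured in plasma and liver (ng/mL or ng/g) over time, and Cmax, tmax, AUC, tlast and t1/2 were derived. For some analytes, data from two independent studies are reported.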
# [4] = tested on: Liver; assay: Tlast in dog liver at 50 mg/kg, po; format: ADME, organism-based, Canis lupus familiaris; conditions: in vivo; outline: as §2
# [5] = tested on: Hepatitis C virus; assay: Antiviral activity against HCV genotype 3a infected in homozygous cDNA-uPA chimeric SCID mouse bearing humanized hepatocytes assessed as change in HCV RNA level in serum at 100 mg/kg, po bid administered through gavage for 7 days by RT-PCR method; format: functional, Hepacivirus hominis, Hepatocyte
# Outline: (§3)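 Male chimeric SCID cDNA-uPA+/+ mice with human hepatocyte liver (≥70% replacement by blood human albumin) and serum HCV RNA >1.0×10^6 copies/mL the week before dosing. Oral gavage for 7 days in 20% HP-β-CD, 50-200 mg/kg QD or BID. Serum sampled pre-dose on days 1, 2, 3, 5 and 7. Real-time PCR; mean change in log10 copies/mL, day 7 vs day 1 pre-dose.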
# [6] = tested on: Liver; assay: Tlast in dog liver assessed as 2'-deoxy-2'-spirooxetane uridine triphosphate at 50 mg/kg, po; format: ADME, organism-based, Canis lupus familiaris; conditions: in vivo; outline: as §2
# [7] = tested on: Liver; assay: Tlast in mouse liver assessed as 2'-deoxy-2'-spirooxetane uridine triphosphate at 50 mg/kg, po; format: ADME, organism-based; conditions: in vivo; outline: as §2
# [8] = tested on: Hepatocyte; assay: Prodrug conversion in rat cryopreserved hepatocytes assessed as 2'-deoxy-2'-spirooxetane uridine triphosphate level per million cells at 10 uM after 8 hrs by LC-MS/MS analysis; format: ADME, cell-based; outline: as §1
# [9] = tested on: Hepatitis C virus; assay: Antiviral activity against HCV genotype 3a infected in homozygous cDNA-uPA chimeric SCID mouse bearing humanized hepatocytes assessed as reduction in HCV RNA level in serum administered through oral gavage once daily for 7 days by RT-PCR method; format: functional, organism-based; conditions: Hepacivirus hominis, Hepatocyte; outline: as §3
# [10] = tested on: Liver; assay: Half life in rat liver assessed as 2'-deoxy-2'-spirooxetane uridine triphosphate at 50 mg/kg, po; format: ADME, organism-based; conditions: in vivo
# Outline: (§4)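 Single oral dose of 50 mg/kg in 20% HP-β-cyclodextrin. Prodrug and triphosphate measured in plasma and liver over time (tlast 6–30 h). Half-life, Cmax, tmax and AUC0-last derived; liver/plasma ratio taken from AUC0-last. Prodrug data pooled from two independent studies.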
# [11] = tested on: Liver; assay: AUC (0 to last) in rat liver at 50 mg/kg, po; format: ADME, organism-based; conditions: in vivo
# Outline: (§5)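 Oral dose 50 mg/kg, formulated in 20% HP-β-cyclodextrin. Prodrug and triphosphate were measured in plasma and liver (ng/mL or ng/g). Parameters derived were Cmax, tmax, AUC0-last, AUC0-inf and t1/2. Some prodrug data come from two independent studies.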
# [12] = tested on: Hepatocyte; assay: Prodrug conversion in human primary hepatocytes assessed as 2'-deoxy-2'-spirooxetane uridine triphosphate formation measured at 48 to 96 hrs by LC-MS/MS analysis; format: ADME, cell-based
# Outline: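 Hepatocyte primary cultures followed over time for triphosphate formation in cell lysates: rat and mouse up to 24 h, human up to 96 h.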
# [13] = Tmax in dog liver at 50 mg/kg, po; format: ADME, organism-based, Canis lupus familiaris; outline: as §2
# [14] = Half life in rat plasma at 50 mg/kg, po; format: ADME, organism-based; outline: as §4
# [15] = tested on: Hepatocyte; assay: Prodrug conversion in human hepatocytes assessed as 2'-deoxy-2'-spirooxetane uridine triphosphate formation in presence of CYP3A4 inhibitor ketoconazole by LC-MS/MS analysis; format: ADME, cell-based
# [16] = tested on: Liver; assay: AUC (0 to last) in dog liver assessed as 2'-deoxy-2'-spirooxetane uridine triphosphate at 50 mg/kg, po; format: ADME, organism-based, Canis lupus familiaris; conditions: in vivo; outline: as §5
# [17] = tested on: Hepatitis C virus; assay: Antiviral activity against HCV genotype 1a infected in homozygous cDNA-uPA chimeric SCID mouse bearing humanized hepatocytes assessed as change in HCV RNA level in serum at 100 mg/kg, po qd administered through gavage for 7 days by RT-PCR method; format: functional, Hepacivirus hominis, subtype 1a, Hepatocyte; outline: as §3
# [18] = tested on: Hepatitis C virus; assay: Antiviral activity against HCV genotype 1b infected in human HuH7 cells assessed as inhibition of viral replication after 3 days by luciferase reporter gene assay; format: functional, organism-based, Hepacivirus hominis; conditions: Huh-7, 72 h
# Outline: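 HCV 1b subgenomic luciferase replicon (Huh7-luc, clone ET, adaptive mutations E1202G, T1280I, K1846T). 2,500 cells were incubated with compound over a 9-point, 1/4 dilution series for 3 days. Replication was read as luciferase activity.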
# [19] = tested on: Hepatocyte; assay: Prodrug conversion in human hepatocytes assessed as 2'-deoxy-2'-spirooxetane uridine triphosphate formation in presence of PDE4 inhibitor rolipram by LC-MS/MS analysis; format: ADME, cell-based
# [20] = Prodrug conversion in dog cryopreserved hepatocytes assessed as 2'-deoxy-2'-spirooxetane uridine triphosphate level per million cells at 10 uM after 24 hrs by LC-MS/MS analysis; format: ADME, cell-based, Canis lupus familiaris, Hepatocyte; outline: as §1
# [21] = tested on: Hepatocyte; assay: Prodrug conversion in rat primary hepatocytes assessed as 2'-deoxy-2'-spirooxetane uridine triphosphate level per million cells at 2 uM after 4 hrs using radiolabelled compound by LC-MS/MS analysis; format: ADME, cell-based
# Outline: (§6)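 Study A: fresh primary hepatocyte cultures from mouse, rat, dog and human incubated with tritiated prodrug at 2 or 62.5 µM for 4 or 24 h. Triphosphate in cell lysates reported as pmol/million hepatocytes. Duplicate or single measurements.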
# [22] = tested on: Hepatocyte; assay: Stability in rat primary hepatocyte supernatant assessed as parent compound level at 2 uM after 4 to 24 hrs using radiolabeled compound by HPLC analysis; format: ADME, cell-based; conditions: hepatocytes
# [23] = tested on: Hepatocyte; assay: Prodrug conversion in rat primary hepatocytes assessed as 2'-deoxy-2'-spirooxetane uridine triphosphate level per million cells at 2 uM after 24 hrs using radiolabelled compound by LC-MS/MS analysis; format: ADME, cell-based; outline: as §6
compound,measurement,setting,value
CC(C)O[P@@]1(=O)OC[C@H]2O[C@@H](n3ccc(=O)[nH]c3=O)[C@@]3(CCO3)[C@@H]2O1,Cmax,[1],944 ng/g
same,Drug metabolism,[2],0.181 pmol
same,Tmax,[3],1 h
same,Tlast,[4],24 h
same,Activity,[5],-1.08
same,Tlast,[6],24 h
same,Tlast,[7],24 h
same,Drug metabolism,[8],0.308 pmol
same,Activity,[9],Dose-dependent effect
same,t1/2,[10],5.8 h
same,AUClast,[11],2489 ng·h/g
same,Drug metabolism,[12],metabolite_detected
same,Tmax,[13],1 h
same,half-life,[14],4.8 h
same,Drug metabolism,[15],metabolite_notdetected
same,AUClast,[16],223803 ng·h/g
same,Activity,[17],-0.83
same,pEC50,[18],< 4.00
same,Drug metabolism,[19],metabolite_notdetected
same,Drug metabolism,[20],< 2 ng
[3H]C1O[P@](=O)(OC(C)C)O[C@@H]2[C@@H]1O[C@@H](n1ccc(=O)[nH]c1=O)[C@@]21CCO1 (stereo partly drawn),Drug metabolism,[21],0.085 pmol
same,Stability,[22],Stable
same,Drug metabolism,[23],0.027 pmol

# Source: ChEMBL document CHEMBL3826882, “Discovery of 1-((2R,4aR,6R,7R,7aR)-2-Isopropoxy-2-oxidodihydro-4H,6H-spiro[furo[3,2-d][1,3,2]dioxaphosphinine-7,2'-oxetan]-6-yl)pyrimidine-2,4(1H,3H)-dione (JNJ-54257099), a 3'-5'-Cyclic Phosphate Ester Prodrug of 2'-Deoxy-2'-Spirooxetane Uridine Triphosphate Useful for HCV Inhibition” (J Med Chem, 2016)
